The source of these data is ChEMBL document CHEMBL5321273, “Bicyclic Peptide Library Screening for the Identification of Gαi Protein Modulators” (J Med Chem, 2023).

By pKd is commonly meant the Kd on a negative log10 scale, so that one unit is a factor of ten. The term pIC50 denotes the negative decadic logarithm of the IC50, by convention in mol/L.

Data set [1] deals with T1, Guanine nucleotide-binding protein G(i) subunit alpha-1 (Homo sapiens, UniProt P63096). Description: Binding affinity to N-terminal 6His-tagged GDP-bound Galphai1 (unknown origin) expressed in Escherichia coli BL21 (DE3) assessed as dissociation constant by SPR analysis. The essentials:
(§1)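 SPR: Gαi1 loaded with GDP or GMPPNP immobilized on sensor chip by amine coupling; peptides flowed over at varying concentrations; KD determined. Reverse orientation (peptide immobilized, protein flowed) also run.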
(In general: In SPR one partner is held on a chip, and binding of the other changes the refractive index at the surface.)

In data set [2] the test system is HeLa. Description: Modulation of Galphai in forskolin-stimulated human HeLa cells assessed as adenylyl cyclase mediated decrease in cAMP level at 2.5 to 10 uM incubated for 30 mins by BRET analysis relative to control. Type of data set: cell-based. Conditions: dose 2.5-10 µM. The essentials:
(§2)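 HeLa cells in DMEM/10% FBS transfected with Gαi(C351I) or pcDNA plus modified CAMYEL cAMP BRET sensor; replated 40K/well; peptide (10, 5, 2.5 μM final, assay buffer pH 8.0) 30 min RT; 100 μM IBMX + 10 μM CTZ added, luminescence 7 min; then Fsk, BRET 15 min; AUC normalized to no-peptide; triplicates.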
(Changes in cAMP serve as a functional read-out for many G protein-coupled receptors.)

Data set [3] deals with HeLa. The data set can be described thus: Cytotoxicity against human HeLa cells assessed as reduction in cell viability upto 80 uM incubated for overnight by MTT assay. The format is toxicity, cell-based. A general note: Tetrazolium dyes change colour on reduction, which living cells bring about.
Data set [4] concerns NG108-15. Description: Modulation of Galphai in DADLE/forskolin-stimulated NG108-15 cell membrane expressing human beta2-AR co-expressing […] receptor assessed as decrease in cAMP level at 10 uM relative to control. The format is cell membranes. Details: scale not given: the % may be the effect or the level left. The method, boiled down:
(§3)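 Cell-free AC assay on membranes from NG108–15 hybrid cells stably expressing human β2-AR; peptides 10 μM; cAMP production stimulated with Fsk or Fsk + DADLE; read by ELISA; values as percent of untreated control; n = 3, SD.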

Data set [5] has as its system NG108-15. Description: Modulation of Galphai in forskolin-stimulated NG108-15 cell membrane expressing human beta2-AR co-expressing […] receptor assessed as increase in cAMP level at 10 uM relative to control. Type of data set: cell membranes. The method, boiled down:
as §3

Data set [6] has as its system NG108-15. The data set can be described thus: Modulation of Galphai in forskolin/DADLE-stimulated NG108-15 cell membrane expressing human beta2-AR co-expressing mu-opioid receptor assessed as increase in cAMP level at 10 uM relative to control. The format is cell membranes. The essentials: as §3
Data set [7] concerns HeLa. Description: Modulation of Galphai in forskolin-stimulated human HeLa cells assessed as adenylyl cyclase mediated increase in cAMP level at 2.5 uM incubated for 30 mins by BRET analysis relative to control. The format is cell-based. The essentials:
as §2

Data set [8] has as its target T1, Guanine nucleotide-binding protein G(i) subunit alpha-1. The data set can be described thus: Binding affinity to N-terminal 6His-tagged GMPPNP-bound Galphai1 (unknown origin) expressed in Escherichia coli BL21 (DE3) assessed as dissociation constant by SPR analysis. The essentials:
as §1

In data set [9] the test system is HeLa. Description: Modulation of Galphai in isoproterenol-stimulated human HeLa cells assessed as effect on cAMP level at 2.5 to 5 uM incubated for 30 mins by BRET analysis relative to control. The settings on record: dose 2.5-5 µM. Type of data set: cell-based. The essentials: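 CAMYEL BRET in HeLa cells transfected with β2-AR plus modified CAMYEL; peptide (10, 5, 2.5 μM final) 30 min RT in pH 8.0 assay buffer; IBMX 100 μM + CTZ 10 μM, 7 min read; isoproterenol added, BRET 15 min; AUC normalized to untreated; triplicates.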

Data set [10] can be described thus: Stability in human plasma at 1 mM measured upto 180 mins by HPLC analysis. Conditions: 3 h, 1000 µM. The format is ADME, cell-free.
Data set [11] concerns HeLa. Description: Modulation of Galphai in human HeLa cells assessed as increase in cAMP level at 2.5 uM incubated for 30 mins followed by forskolin stimulation measured after 30 mins by TR-FRET analysis relative to control. The format is cell-based. Conditions: filed as modulator, time 60.0 min. The method, boiled down: (§4)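 Endpoint intracellular cAMP by TR-FRET (LANCE Ultra cAMP kit) in HeLa cells incubated with a range of peptide concentrations, then Fsk-stimulated or unstimulated; cAMP quantified against a cAMP standard curve.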

Data set [12] is described as follows: Modulation of Galphai in human HeLa cells assessed as increase in cAMP level incubated for 30 mins followed by forskolin stimulation measured after 30 mins by TR-FRET analysis. The format is cell-based. The settings on record: 0.5 h. The essentials:
as §4

The test system of data set [13] is HeLa. The data set can be described thus: Modulation of Galphai in human HeLa cells assessed as hetero-trimer reassociation by measuring decrease in free G-beta/gamma dimer level at 2.5 uM incubated for 30 mins by BRET analysis. Conditions: filed as modulator. Type of data set: cell-based. The method, boiled down: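 Free Gβγ BRET using Rluc-fused GRK3ct as biosensor in HeLa cells; 30 min incubation with 2.5 μM peptide or none; BRET signal normalized to untreated; n = 3, S.E.M., one-way ANOVA.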

In data set [14] the test system is HeLa. The data set can be described thus: Modulation of Galphai in human HeLa cells assessed as hetero-trimer reassociation by measuring decrease in free Galphai monomer level at 2.5 uM incubated for 30 mins by BRET analysis. Type of data set: cell-based. The settings on record: filed as modulator. The essentials:
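Gβγ release BRET: HeLa cells transfected with Venus-Gβ, Gγ and Rluc8-Gαi (500 ng each); peptide 2.5 μM 30 min RT; CTZ 10 μM added; BRET ratio from emission scan, AUC normalized to no-peptide; n = 3, S.E.M.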

Data set [15] deals with HeLa. The data set can be described thus: Modulation of Galphai in human HeLa cells assessed as hetero-trimer reassociation by measuring effect on phosphorylated Akt level at 2.5 uM incubated for 30 mins by immunoblotting analysis. The format is cell-based.
The subject of data set [16] is HeLa. The data set can be described thus: Modulation of Galphai in human HeLa cells assessed as hetero-trimer reassociation by measuring effect on total Akt level at 2.5 uM incubated for 30 mins by immunoblotting analysis. The format is cell-based.
For data set [17], the system named is HeLa. Description: Modulation of Galphai in human HeLa cells assessed as hetero-trimer reassociation by measuring effect on phosphorylated ERK level at 2.5 uM incubated for 30 mins by immunoblotting analysis. Type of data set: cell-based.
In data set [18] the test system is HeLa. The data set can be described thus: Modulation of Galphai in human HeLa cells assessed as hetero-trimer reassociation by measuring effect on total ERK level at 2.5 uM incubated for 30 mins by immunoblotting analysis. Type of data set: cell-based.

Structures are written as SMILES. pIC50, pKd: −log10 of the molar value. The source made the active and inactive calls. No cut-off for these calls is given here.

T1 sequence (P63096 whole entry): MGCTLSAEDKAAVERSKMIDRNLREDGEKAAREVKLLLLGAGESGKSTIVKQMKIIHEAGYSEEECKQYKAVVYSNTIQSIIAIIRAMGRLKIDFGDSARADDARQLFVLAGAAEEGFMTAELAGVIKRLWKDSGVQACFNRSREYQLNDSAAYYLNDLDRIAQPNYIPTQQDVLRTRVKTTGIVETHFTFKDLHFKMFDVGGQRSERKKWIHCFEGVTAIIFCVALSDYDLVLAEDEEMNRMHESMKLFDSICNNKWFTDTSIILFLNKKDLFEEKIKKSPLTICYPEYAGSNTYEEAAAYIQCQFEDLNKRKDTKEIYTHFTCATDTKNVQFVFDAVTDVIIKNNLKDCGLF

As to `N=C(N)NCCC[C@@H]1NC(=O)CNC(=O)[C@H](CO)NC(=O)c2cc3cc(c2)C(=O)NC[C@@H](C(=O)N[C@@H](CCCCN)C(N)=O)NC(=O)[C@@H](Cc2cccc4ccccc24)NC(=O)[C@H](Cc2ccc(O)cc2)NC(=O)[C@@H](CCCCN)NC(=O)[C@@H](Cc2cccc4ccccc24)NC(=O)[C@H](CCCNC3=O)NC1=O`, the pKd in [1] is 4.61. Besides, the outcome with HeLa [2] (filed as modulator) was Active. Moreover, the Activity entry in the data set on HeLa [3] is “Non-Toxic”.
For the compound `CC[C@H](C)[C@@H]1NC(=O)c2cc3cc(c2)C(=O)NC[C@@H](C(=O)N[C@@H](CCCCN)C(N)=O)NC(=O)[C@H](Cc2c[nH]c4ccccc24)NC(=O)[C@@H](Cc2ccc4ccccc4c2)NC(=O)[C@@H](C(C)C)NC(=O)[C@H](CCCNC3=O)NC(=O)[C@@H](CC(N)=O)NC(=O)[C@@H](CC(C)C)NC1=O`, the outcome (with NG108-15 [4]; in the data set on NG108-15 [5]; in the data set with NG108-15 [6]; in data set [1]; in the data set with HeLa [7]; in the data set with HeLa [2]) was inactive. Moreover, in the data set on HeLa [3], the Activity entry was “Non-Toxic”.
Regarding `NCCCC[C@H](NC(=O)[C@@H]1CNC(=O)c2cc3cc(c2)C(=O)N[C@H](Cc2cccc4ccccc24)C(=O)N[C@H](Cc2ccccc2)C(=O)N2CCC[C@@H]2C(=O)N[C@@H](CCCNC3=O)C(=O)N2CCC[C@@H]2C(=O)N[C@H](CCCCN)C(=O)N2CCC[C@@H]2C(=O)N[C@@H](Cc2ccc(O)cc2)C(=O)N1)C(N)=O`, the results for the Activity in the data set on NG108-15 [4] (filed as modulator) and in the data set on HeLa [3] were 40% and “Non-Toxic”, respectively. Besides, the results for the pKd in data set [1] and in data set [8] were 5.30 and 6.15, respectively. For the same compound, the outcome with HeLa [2] (filed as modulator) was Active. For the same compound, in the data set with HeLa [9], the result was inactive.
`CC[C@H](C)[C@@H]1NC(=O)[C@@H](Cc2cccc3ccccc23)NC(=O)c2cc3cc(c2)C(=O)NC[C@@H](C(=O)N[C@@H](CCCCN)C(N)=O)NC(=O)[C@@H](C)NC(=O)[C@@H](Cc2ccccc2)NC(=O)[C@H](CCCNC(=N)N)NC(=O)[C@H](C)NC(=O)[C@@H](CCCNC3=O)NC(=O)[C@@H](C(C)C)NC(=O)[C@@H](Cc2ccccc2)NC1=O`: the Activity is 30% in the data set with NG108-15 [5], 30% in the data set on NG108-15 [6] (in the assay text read “delta-opioid receptor” for “mu-opioid receptor”), 10% in the data set with HeLa [7] and “Non-Toxic” in the data set with HeLa [3]. For the same compound, in data set [1], the pKd is 4.59. The outcome with HeLa [9], with HeLa [15], in the data set with HeLa [16], in the data set on HeLa [17] and with HeLa [18] was inactive. Also, the Stability entry in data set [10] is “Stable”. In addition, the result with HeLa [11], with HeLa [13] and with HeLa [14] was Active. In addition, the pIC50 in data set [12] was 5.16.
